Bioassay records from PubChem.
TRPN1 ag = activates the zebrafish TRPN1 channel | HEK293 zebrafish TRPN1-YFP, Fluo-8 calcium fluorescence; 100% = response to 87 µM carbachol | activation, % at 3 µM | hit rate 0.18% among 220,000;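 active = activation above its plate's cutoff, the mean activation of test wells on that plate plus 3 SD, cut at about 19% in these data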;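 note: 0% = DMSO alone and 100% = 87 µM carbachol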
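Assay system: Zebrafish TRPN1-YFP in HEK293 cells | Incubation: Dye loading 1 h at 37 °C, then 30 min room temperature | Measured by: Kinetic Fluo-8 fluorescence, ex 470-495, em 515-575 nm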
OXTR ag = agonists of human oxytocin receptor. P30559. activation, % at 3 µM. hit rate 0.32% among 320,000. CHO-OTR cells, Fluo-8 calcium fluorescence; normalized: DMSO 0%, oxytocin 100%;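 active = activation above the mean of all tested compounds plus 3 SD, cutoff set per screening run, cut at about 20% in these data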;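 note: peak over basal fluorescence ratio from a 100 s FLIPR kinetic read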
V1R ag counter = V1a receptor agonism, counter-screen for OXTR agonists; hit rate 0.25% among 320,000; CHO-V1R cells, Fluo-8 calcium fluorescence, agonist mode; 0% DMSO, 100% 3 nM vasopressin; activation, % at 3 µM; P37288; AID 2797;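 active = activation above the mean activation of all tested compounds plus 3 SD, per screening run, cut at about 20% in these data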;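 note: signal is peak over basal fluorescence ratio across a 100 second FLIPR read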
Target sequence (P37288 whole entry, looked up): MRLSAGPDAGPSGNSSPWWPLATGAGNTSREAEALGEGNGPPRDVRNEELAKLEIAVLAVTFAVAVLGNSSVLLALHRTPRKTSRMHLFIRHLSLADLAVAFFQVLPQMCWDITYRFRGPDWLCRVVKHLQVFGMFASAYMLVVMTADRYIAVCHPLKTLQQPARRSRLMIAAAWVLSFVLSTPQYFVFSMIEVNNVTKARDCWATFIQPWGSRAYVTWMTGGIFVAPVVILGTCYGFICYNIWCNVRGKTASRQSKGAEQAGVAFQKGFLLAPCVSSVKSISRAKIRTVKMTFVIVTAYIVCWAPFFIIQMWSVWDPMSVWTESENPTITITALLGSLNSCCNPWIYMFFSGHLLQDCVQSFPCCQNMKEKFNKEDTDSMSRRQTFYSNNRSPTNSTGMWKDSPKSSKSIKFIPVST
TRPML3 ag = human mucolipin-3 channel agonism; HEK293 TRPML3-YFP, Fluo-8 calcium fluorescence; 100% = the carbachol control signal; activation, % at 3 µM; Q8TDD5; AID 1448; hit rate 0.29% among 220,000;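 active = activation above its plate's cutoff, the mean activation of the plate's test wells plus 3 SD, cut at about 12% in these data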;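 note: 0% = DMSO only wells and 100% = carbachol wells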
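Test system – HEK293 line with stable expression of human TRPML3-YFP channel · Control set – carbachol 87 µM final as high control (100%), DMSO as low control (0%) · Signal – Fluo-8 calcium dye fluorescence, ex 470-495, em 515-575 nm · Incubation – 1-h 37 °C dye load, 5-s basal, 120-s post-compound reads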
OXTR potentiator = potentiates the human oxytocin receptor response. hit rate 0.061% among 320,000. P30559. CHO-OTR cells, Fluo-8 calcium fluorescence, potentiator mode; 0% = oxytocin EC15, 100% = EC100. activation, % at 3 µM;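 active = activation above that plate's cutoff, the mean activation of tested compounds plus 3 SD, cut at about 6.6% in these data, passing the limit was not always enough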;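 note: 100% uses oxytocin at 75 nM as the full agonist control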
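Assay system: CHO cell line stably expressing human OTR | Also added: Oxytocin at about EC15, sub-maximal agonist stimulus | Times: Compound 6 min at room temperature before oxytocin, 100 s read | Measured by: Fluo-8 intracellular calcium fluorescence, ex 470-495, em 515-575 nm | Controls: EC15 oxytocin alone as 0%, 75 nM oxytocin as 100%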
* marks the source's active call; other numbers are inactive results; . = no result given; ! = not confirmed by another sample. Shown are actives, neighbours in structure and some others; about 0.58% of the full set was active somewhere.

SMILES	TRPN1 ag	OXTR ag	V1R ag counter	TRPML3 ag	OXTR potentiator
CCOC(=O)CN1C(=O)S/C(=C/C=C/c2ccc(N(C)C)cc2)C1=O	6.1	25.7*	28.3*	6.3	-16.7
CCC1(c2ccc(F)cc2)NC(=O)N(CC(=O)Nc2cccnc2Cl)C1=O (stereo unspecified)	.	23.0*	30.2*	.	-18.2
CC(C)Cc1ccc(C(C)C(=O)Nc2nccs2)cc1 (stereo unspecified)	11.8	31.9*	28.6*	11.0	-13.6
CC1CCN(C(=O)C2CCN(S(=O)(=O)c3cnc[nH]3)CC2)CC1	-0.8	3.6	2.7	0.3	-3.9
Cc1oc(-c2ccccc2Cl)nc1CN(C)C(C)c1ccon1 (stereo unspecified)	-1.0	-1.6	-1.1	-0.6	0.8
N=C1/C(=C\c2coc3ccc(O)cc3c2=O)C(=O)N=C2SC=CN12	84.2*	47.1*	42.4*	17.9*	-25.7
CCOC(=O)/C(=C/C=C1\Sc2ccccc2N1CC)C(C)=O	51.1*	46.0*	49.3*	22.6*	-17.1
O=C(COC(=O)CCc1nc2ccccc2c(=O)[nH]1)Nc1ccccc1OC(F)F	.	1.0	0.7	.	-3.5
CCCc1nnc(NC(=O)Cn2c(=O)oc3cc(Br)ccc32)s1	0.1	33.6*	32.3*	2.4	-12.9
COC(=O)c1c(C)oc(C)c1S(=O)(=O)N1CCCC1	-0.4	0.1	0.0	0.3	0.8
CCOc1ccccc1OCC(=O)Nc1ccc(OC)c(S(=O)(=O)N2CCCCC2)c1	.	-0.3	0.8	.	-7.8
O=C1CSC(c2ccc(Cl)cc2)N1Nc1nc(N2CCOCC2)nc(N2CCOCC2)n1 (stereo unspecified)	1.1	2.6	2.0	0.6	-8.0
O=C(NCC(=O)N1CCN(S(=O)(=O)c2ccccc2F)CC1)c1ccc2c(c1)OCO2	.	-0.6	0.4	.	-3.8
O=[N+]([O-])c1ccc(N=Nc2c(Cl)cc(O)cc2Cl)cc1	19.7*	17.6	12.7	16.2*	-9.4
Cc1onc(-c2ccccc2)c1C(=O)NCc1ccco1	0.0	-0.5	1.0	0.2	-7.1
CN=C1SC(CC(=O)NCCc2ccc(OC)c(OC)c2)C(=O)N1C (stereo unspecified)	-0.1	33.5*	47.0*	-0.4	-12.7
O=C(Nc1ccccc1)Nc1cccc(C(F)(F)F)c1	24.2*	8.8	11.3	14.3*	-11.0
CC12CCC(C(=O)N(CC(=O)O)C1=O)C2(C)C (stereo unspecified)	0.8	-0.8	1.1	0.6	-9.5
COc1ccccc1C(=O)NNC(=S)NC(=O)c1cccs1	.	29.7*	50.7*	.	-17.0
Cc1ccc(NS(=O)(=O)c2ccc(C(=O)NC3CCN(Cc4ccccc4)CC3)cc2)cc1	.	21.5*	20.8*	.	-10.1
COc1ccc(CN(C(=O)c2ccco2)c2ccc(C)c(C)c2)cc1	-2.1	-1.2	4.0	-0.9	-9.3
CC(C)CSC1=NSC2=NC(=O)/C(=C\c3ccccc3)C(=N)N12	-0.6	0.0	-0.6	-0.9	-3.3
CC(NC(=O)Nc1nnc(C(F)(F)F)s1)(C(F)(F)F)C(F)(F)F	25.8*	13.7	9.0	21.2*	-10.5
O=C(N/N=C/c1sc(=O)[nH]c1-[n+]1ccccc1)c1ccccc1[O-]	-1.1	1.1	1.2	-0.7	0.7
OCCNCc1c(OCc2ccc(Cl)cc2)ccc2ccccc12	.	29.9*	29.6*	.	-19.8
S=C(NCc1ccccc1)NC1CCSc2ccccc21 (stereo unspecified)	.	-1.0	1.1	.	-16.1
CCOC(=O)c1sc(NC(=O)CSc2n[nH]c(-c3ccncc3)n2)c(C#N)c1C	9.4	17.5	9.8	1.7	-19.7
Cc1c(NC(=S)NC(=O)c2sc3ccccc3c2Cl)cccc1C(=O)O	1.2	-0.8	0.2	1.1	-11.8
COc1ccc(C2SCCN2C(=S)Nc2ccc(F)cc2)cc1 (stereo unspecified)	3.0	3.4	2.0	1.1	-7.9
